pIC50: −log10 of the molar value.
Assays:
RAW 264.7 cells = test: Cellular uptake and metabolism of α-MG; assay type: in vitro ADME, murine
Summary of the method: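 RAW 264.7 cells, 2 days post-confluence, received 7.7 μM compound (DMSO stock into 10% FBS medium) for 24 h. LPS-activated cultures had 5 ng/mL LPS for 4 h, then a PBS wash, before compound. Cells and medium were collected together because some cells were nonadherent. Samples were extracted and analysed by RP-HPLC for free and glucuronidated/sulfated xanthones, as % of initial concentration.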

MDM = test: Cytotoxicity of α-MG; assay type: cell-based, human; conditions: read-out: IC50 (cytotoxicity), 24 h, 10% FBS delivery
Summary of the method: (§1)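 Cytotoxicity was judged by phase-contrast morphology and MTT reduction to formazan after exposure to increasing compound concentrations. Exposure was 24 h for RAW 264.7, MDM, HepG2 and HT-29, 8 h for PMA-differentiated THP-1, and 4 h for differentiated Caco-2. Delivery was DMSO into 10% FBS medium for RAW 264.7, THP-1 and HepG2; FBS-complexed compound at 10% FBS in RPMI 1640 for MDM; Tween 40 micelles for Caco-2 and HT-29.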

RAW 264.7 = test: Cytotoxicity of α-MG; assay type: cell-based, murine; conditions: read-out: IC50 (cytotoxicity); RAW 264.7, 24 h, 10% FBS delivery
Summary of the method: as §1

[1] = test system: IL-8 secretion by macrophage-like THP-1 cells; test: IL-8 secretion; assay type: cell-based, human
Summary of the method: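 THP-1 cells, differentiated with 100 nM PMA for 48 h, were pretreated with compound added as a DMSO stock to 10% FBS medium, then stimulated with E. coli O111:B4 LPS. Supernatant IL-8 was measured by ELISA in LPS-treated and unstimulated cultures.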

HepG2 cells = test: Cellular uptake and metabolism of α-MG; assay type: in vitro ADME, human
Summary of the method: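 HepG2 monolayers, 2 days post-confluence, received 9.0 μM compound as a DMSO stock added to 10% FBS medium for 24 h. Activated cultures had 10 ng/mL TNF-α for 4 h and a PBS wash first. Medium and cells were collected separately, extracted and analysed by RP-HPLC for free and glucuronidated/sulfated xanthones. Quantification used retention time, UV spectrum and five-point standard curves, as % of initial amount; mean ± SD, n ≥ 5.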

[2] = test system: TNF-α secretion by MDM cells; test: TNF-α secretion; assay type: cell-based, human
Summary of the method: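 Primary macrophages came from buffy-coat monocytes (Ficoll, clumping), differentiated 6 days with 50 ng/mL M-CSF (97% pure by CD14/CD11b). Compound was delivered in FBS at 10% FBS in RPMI 1640. Cells were then stimulated with E. coli O111:B4 LPS or left unstimulated. Secreted TNF-α was quantified by ELISA.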

Caco-2 cells = test: Cellular uptake, metabolism and transport of α-MG on Transwell inserts; assay type: in vitro ADME, human
Summary of the method: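 Caco-2 cells were differentiated 21–25 days post-confluence on Transwell inserts. Compound (12 μM) in Tween 40 micelles was added apically for 24 h. Activated cultures had 5 ng/mL IL-1β for 4 h, then a PBS wash. Apical medium, basolateral medium and cell monolayer were collected separately and analysed by RP-HPLC for free and conjugated xanthones. Amounts are % of initial compound; mean ± SD, n ≥ 5.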

[3] = RAW 264.7, combined medium and cells, 7.7 μM, 24 h
[4] = 24 h after addition of α-MG, control cultures, nd: not detected
[5] = Caco-2 Transwell, 12 μM apical, 24 h

For `COc1c(O)cc2oc3cc(O)c(CC=C(C)C)c(O)c3c(=O)c2c1CC=C(C)C` [α-MG, α-mangostin], the “recovery of α-MG” value (RAW 264.7 cells; RAW 264.7, 24 h incubation) was 80 ± 6%, the “ratio of free to conjugated xanthones, activated vs control” value (RAW 264.7 cells; RAW 264.7, LPS treatment, data not shown) was “increased” and the “free α-MG, of initial concentration” value (RAW 264.7 cells; [3]) was 18 ± 3%. The “glucuronidated/sulfated conjugates, of initial concentration” value (RAW 264.7 cells; [3]) was 61 ± 6%, the pIC50 (MDM) was less than 4.92 and the pIC50 (RAW 264.7) was 4.64. For the same molecule, the “inhibition of IL-8 chemokine secretion” value ([1]; activated THP-1, 10 μM pretreatment 4 h, LPS 0.1 ng/mL 4 h) was 30–40%, the “effect on secretion of IL-8” value ([1]; nonactivated THP-1 cultures) was “not altered” and the “xanthone in media, HepG2” value (HepG2 cells; 0 h, amount of α-MG at start) was 17834 ± 115 pmol/dish. For the same molecule, the “intracellular profile table, α-MG at 0 h, HepG2” value (HepG2 cells; 0 h, control cultures) was 17834 ± 115 pmol/dish, the “intracellular xanthone, HepG2” value (HepG2 cells; [4]) was 9344 ± 298 pmol/dish and the “intracellular ratio of free to conjugated xanthones, activated vs control” value (HepG2 cells; HepG2, 10 ng/mL TNF-α 4 h before α-MG, 24 h, p < 0.05) was “increased”. The “free xanthones in spent medium, of initial α-MG” value (HepG2 cells; HepG2, 9.0 μM, 24 h, control) was 36 ± 2%, the “free α-MG in cells, of total” value (HepG2 cells; HepG2, 9.0 μM, 24 h, control) was 27 ± 3% and the “glucuronidated/sulfated conjugates of α-MG in cells, of total” value (HepG2 cells; HepG2, 9.0 μM, 24 h, control) was 29 ± 3%. The “recovery of α-MG equivalents added” value (HepG2 cells; HepG2, 24 h) was 91 ± 4%, the “TNF-α secretion in absence vs presence of α-MG” value ([2]; 0.7 μM, LPS-treated MDM, p > 0.05, data not shown) was “similar” and the “effect on TNF-α secretion” value ([2]; 0.7 μM, nonactivated MDM, p < 0.05, data not shown) was “increased”. The “increase of LPS-stimulated secretion of TNF-α” value ([2]; MDM, 4.5 μM pretreatment 4 h, LPS 100 ng/mL 10 h) was “more than 50%”, the “effect on basal secretion of TNF-α” value ([2]; nonactivated MDM cultures) was “more than doubled” and the “xanthone in media, Caco-2” value (Caco-2 cells; 0 h, amount of α-MG at start) was 20741 ± 261 pmol/dish. For the same molecule, the “intracellular profile table, α-MG at 0 h, Caco-2” value (Caco-2 cells; 0 h, control cultures) was 20741 ± 261 pmol/dish, the “intracellular xanthone, Caco-2” value (Caco-2 cells; [4]) was 3000 ± 551 pmol/dish and the “ratio of free to conjugated xanthones in apical medium, activated vs control” value (Caco-2 cells; Caco-2, 5 ng/mL IL-1β, 24 h, p < 0.05) was “increased”. The “recovery of xanthones, of α-MG added” value (Caco-2 cells; Caco-2, 24 h) was “approximately 65%”, the “amount of xanthones and ratio of conjugated to free xanthones transported into basolateral compartment” value (Caco-2 cells; Caco-2, treatment with IL-1β vs control, p < 0.05) was “increased” and the “conjugated xanthones in basolateral medium” value (Caco-2 cells; [5]) was 1.7 ± 0.3%. For the same molecule, the “conjugated xanthones in cells” value (Caco-2 cells; [5]) was 10 ± 3%, the “conjugates in apical medium” value (Caco-2 cells; [5]) was 11 ± 2% and the “free xanthones in apical medium” value (Caco-2 cells; [5]) was 35 ± 1%. The “free xanthones in basolateral medium” value (Caco-2 cells; [5]) was 0.8 ± 0.1%, the “free xanthones in cells” value (Caco-2 cells; [5]) was 6 ± 0.6% and the “xanthones in apical medium (total), of initial α-mangostin” value (Caco-2 cells; [5]) was 47 ± 3%. The “xanthones in basolateral medium (total), of initial α-mangostin” value (Caco-2 cells; [5]) was 3 ± 0.3%, the “xanthones in cells (total), of initial α-mangostin” value (Caco-2 cells; [5]) was 16 ± 3% and the “intracellular ratio of free to conjugated xanthones, activated vs control” value (Caco-2 cells; Caco-2 cells, 5 ng/mL IL-1β 4 h before α-MG, 24 h, p < 0.05) was “increased”.
